Test results: ChEMBL document CHEMBL4715721, “Synthesis and optimization of novel allylated mono-carbonyl analogs of curcumin (MACs) act as potent anti-inflammatory agents against LPS-induced acute lung injury (ALI) in rats” (Eur J Med Chem, 2016)
Converted amounts (≈) assume the structure as drawn. The source made the active and inactive calls. No cut-off for these calls is given here.

What was measured:
[1] = Cytotoxicity against human HL7702 cells assessed as cell survival rate at 10 uM incubated for 24 hrs by MTT assay; assay type: cell-based; conditions: HL7702 (L02) cells, read-out: Activity
In short: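 HL-7702 human normal hepatic cells exposed to 10 μM compound for 24 h; viability measured by MTT assay and given as survival rate, mean ± SD of three experiments.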

[2] = test system: RAW264.7; experiment: (§1) Cytotoxicity against mouse RAW264.7 cells assessed as cell survival rate at 10 uM; assay type: cell-based; conditions: raw264.7, 10 µM
[3] = test system: RAW264.7; experiment: Antiinflammatory activity in mouse RAW264.7 cells assessed as decrease in LPS-induced IL-6 secretion at 10 microM incubated for 30 mins followed by LPS stimulation and measured after 24 hrs by ELISA relative to control; assay type: functional; conditions: RAW264.7, 24.5 h, time 1470 min
In short: (§2)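 RAW264.7 cells in DMEM with 10% FBS at 37 °C, 5% CO₂; pretreated with 10 μM for 30 min, then LPS 0.5 μg/mL for 24 h. Medium TNF-α and IL-6 measured by ELISA and normalized to total protein of viable cells; percent inhibition, mean ± SD of three experiments.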

[4] = test system: RAW264.7; experiment: Antiinflammatory activity in mouse RAW264.7 cells assessed as decrease in LPS-induced TNF-alpha secretion at 10 microM incubated for 30 mins followed by LPS stimulation and measured after 24 hrs by ELISA relative to control; assay type: functional; conditions: RAW264.7, 24.5 h, time 1470 min; in short: as §2
[5] = Chemical stability of compound in PBS buffer containing 5% DMSO at pH 7.4 measured every 5 mins for 25 mins by UV-Vis absorption spectral analysis; assay type: physicochemical; conditions: pH 7.4, 25 min
In short: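 Compound diluted from 1 mM stock in phosphate buffer pH 7.4 containing 5% DMSO; UV-visible spectra recorded from 250 to 600 nm at 25 °C in a 1 cm quartz cuvette, every 5 min for 25 min.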

[6] = as §1; assay type: cell-based; conditions: RAW264.7 cells, read-out: Activity
[7] = test system: Rattus norvegicus; experiment: Antiinflammatory activity against LPS-induced acute lung injury rat model assessed as reduction in lung wet/dry ratio at 10 to 20 mg/kg administered before LPS instillation and measured after 6 hrs; assay type: functional, organism-based; conditions: dose 10-20 mg/kg
In short: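 Edema index in rats killed 6 h after intratracheal LPS, with pretreatment at 10 or 20 mg/kg: right upper lung lobe excised, blotted and weighed wet, then dried at 65 °C for 48 h and reweighed; wet/dry weight ratio calculated.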

[8] = test system: Rattus norvegicus; experiment: Antiinflammatory activity against LPS-induced acute lung injury rat model assessed as reduction in TNFalpha expression in lung tissue at 10 to 20 mg/kg administered before LPS instillation and measured after 6 hrs by immunohistochemical analysis; assay type: functional, organism-based; conditions: dose 10-20 mg/kg
In short: (§3)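 Rats given intratracheal LPS after pretreatment at 10 or 20 mg/kg; killed 6 h after LPS under anaesthesia; BALF and lung collected. BALF IL-6 and TNF-α measured by ELISA in BALF supernatant; serum IL-6 measured; BALF total cells counted; lung MPO activity and TNF-α immunostaining assessed.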

[9] = test system: BEAS-2B; experiment: Antiinflammatory activity in human BEAS-2B cells assessed as reduction in LPS-induced TNFalpha mRNA expression incubated for 30 mins followed by LPS stimulation and measured after 24 hrs by qRT-PCR analysis; assay type: functional, cell-based; conditions: dose 10-20 µM, time 1470.0 min
In short: (§4)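 Beas-2B cells seeded at 7.0×10^5/plate overnight at 37 °C, 5% CO₂; pretreated with 10 μM for 30 min, then LPS 1 μg/mL for 24 h. Total RNA extracted with TRIZOL; two-step SYBR Green RT-qPCR. Expressed as percent of LPS control; mean ± SEM of three independent experiments.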

[10] = test system: BEAS-2B; experiment: Antiinflammatory activity in human BEAS-2B cells assessed as reduction in LPS-induced IL-6 mRNA expression incubated for 30 mins followed by LPS stimulation and measured after 24 hrs by qRT-PCR analysis; assay type: functional, cell-based; conditions: dose 10-20 µM, time 1470.0 min; in short: as §4
[11] = Aqueous kinetic solubility of compound at pH 7.4; assay type: physicochemical; conditions: read-out: Kinetic_solubility
[12] = Octanol-water partition coefficient, logP of compound; assay type: physicochemical
[13] = test system: Rattus norvegicus; experiment: Antiinflammatory activity against LPS-induced acute lung injury rat model assessed as reduction in destruction of epithelial and endothelial cell structure in lungs at 10 to 20 mg/kg administered before LPS instillation and measured after 6 hrs by hematoxylin and eosin staining based microscopic analysis; assay type: functional, organism-based; conditions: dose 10-20 mg/kg
In short: (§5)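 Rats pretreated at 10 or 20 mg/kg, then intratracheal LPS; lungs taken 6 h later, fixed in 4% paraformaldehyde, paraffin-embedded, cut at 5 μm, stained with hematoxylin-eosin, and examined by light microscopy for edema, hemorrhage, cell infiltration and epithelial/endothelial damage.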

[14] = test system: Rattus norvegicus; experiment: Antiinflammatory activity against LPS-induced acute lung injury rat model assessed as reduction in inflammatory cell infiltration in lungs at 10 to 20 mg/kg administered before LPS instillation and measured after 6 hrs by hematoxylin and eosin staining based microscopic analysis; assay type: functional, organism-based; conditions: dose 10-20 mg/kg; in short: as §5
[15] = test system: Rattus norvegicus; experiment: Antiinflammatory activity against LPS-induced acute lung injury rat model assessed as reduction in total cells in BALF at 10 to 20 mg/kg administered before LPS instillation and measured after 6 hrs; assay type: functional, organism-based; conditions: dose 10-20 mg/kg; in short: as §3
[16] = test system: Rattus norvegicus; experiment: Antiinflammatory activity against LPS-induced acute lung injury rat model assessed as reduction in total protein content in BALF at 10 to 20 mg/kg administered before LPS instillation and measured after 6 hrs by BCA protein assay; assay type: functional, organism-based; conditions: dose 10-20 mg/kg
In short: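 Left lung lavaged with saline (3 × 1.5 mL) 6 h after intratracheal LPS in rats pretreated at 10 or 20 mg/kg; lavage spun at 1000 rpm for 10 min; supernatant protein measured by BCA assay.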

[17] = test system: Rattus norvegicus; experiment: Antiinflammatory activity against LPS-induced acute lung injury rat model assessed as reduction in IL-6 level in serum at 10 to 20 mg/kg administered before LPS instillation and measured after 6 hrs by ELISA; assay type: functional, organism-based; conditions: dose 10-20 mg/kg; in short: as §3
[18] = test system: BEAS-2B; experiment: Antiinflammatory activity in human BEAS-2B cells assessed as reduction in LPS-induced IL-1beta mRNA expression incubated for 30 mins followed by LPS stimulation and measured after 24 hrs by qRT-PCR analysis; assay type: functional, cell-based; conditions: dose 10-20 µM, time 1470.0 min; in short: as §4
[19] = test system: Rattus norvegicus; experiment: Antiinflammatory activity against LPS-induced acute lung injury rat model assessed as decrease in neutrophil infiltration in lungs by measuring decrease in MPO activity at 10 to 20 mg/kg administered before LPS instillation and measured after 6 hrs; assay type: functional, organism-based; conditions: dose 10-20 mg/kg; in short: as §3
[20] = test system: RAW264.7; experiment: Antiinflammatory activity in mouse RAW264.7 cells assessed as decrease in LPS-induced TNF-alpha secretion incubated for 30 mins followed by LPS stimulation and measured after 24 hrs by ELISA; assay type: functional, cell-based; conditions: dose 1-10 µM, time 1470.0 min
In short: (§6)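 RAW264.7 cells seeded at 4.0×10^5/plate overnight; pretreated at 1, 2.5, 5 or 10 μM for 30 min, then with or without LPS 0.5 μg/mL for 24 h. Medium IL-6 and TNF-α measured by ELISA and normalized to total protein; percent of LPS control, mean ± SEM of three independent experiments.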

[21] = test system: Rattus norvegicus; experiment: Antiinflammatory activity against LPS-induced acute lung injury rat model assessed as reduction in alveolar hemorrhage in lungs at 10 to 20 mg/kg administered before LPS instillation and measured after 6 hrs by hematoxylin and eosin staining based microscopic analysis; assay type: functional, organism-based; conditions: dose 10-20 mg/kg; in short: as §5
[22] = test system: Rattus norvegicus; experiment: Antiinflammatory activity against LPS-induced acute lung injury rat model assessed as reduction in CD-68 stained macrophage numbers in lungs at 10 to 20 mg/kg administered before LPS instillation and measured after 6 hrs by immunohistochemical analysis; assay type: functional, organism-based; conditions: dose 10-20 mg/kg
In short: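 Lung sections from rats given intratracheal LPS, pretreated at 10 or 20 mg/kg, killed 6 h after LPS; immunohistochemistry for the macrophage marker CD68, with CD68-positive cells counted.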

[23] = test system: RAW264.7; experiment: Antiinflammatory activity in mouse RAW264.7 cells assessed as decrease in LPS-induced IL-6 secretion incubated for 30 mins followed by LPS stimulation and measured after 24 hrs by ELISA; assay type: functional, cell-based; conditions: dose 1-10 µM, time 1470.0 min; in short: as §6
[24] = test system: Rattus norvegicus; experiment: Antiinflammatory activity against LPS-induced acute lung injury rat model assessed as reduction in TNF-alpha level in BALF at 10 to 20 mg/kg administered before LPS instillation and measured after 6 hrs by ELISA; assay type: functional, organism-based; conditions: dose 10-20 mg/kg; in short: as §3
[25] = test system: Rattus norvegicus; experiment: Antiinflammatory activity against LPS-induced acute lung injury rat model assessed as reduction in IL-6 level in BALF at 10 to 20 mg/kg administered before LPS instillation and measured after 6 hrs by ELISA; assay type: functional, organism-based; conditions: dose 10-20 mg/kg; in short: as §3
[26] = test system: Mus musculus; experiment: Antiinflammatory activity against LPS-induced septic shock C57BL/6 mouse model assessed as proportion of died animals at 10 mg/kg, iv administered daily before LPS administration and monitored for 7 days (reference value: 100%); assay type: functional; conditions: time 7 day
In short: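 Male C57BL/6 mice, n = 10 per group, were given the test agent as its hydrochloride salt (10 mg/kg IV) or saline vehicle. LPS (20 mg/kg IP) was injected afterwards. Survival was recorded every 24 h for 7 days after LPS.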

[27] = test system: BEAS-2B; experiment: Antiinflammatory activity in human BEAS-2B cells assessed as reduction in LPS-induced VCAM-1 mRNA expression incubated for 30 mins followed by LPS stimulation and measured after 24 hrs by qRT-PCR analysis; assay type: functional, cell-based; conditions: dose 10-20 µM, time 1470.0 min; in short: as §4
[28] = test system: Rattus norvegicus; experiment: Antiinflammatory activity against LPS-induced acute lung injury rat model assessed as reduction in lung edema at 10 to 20 mg/kg administered before LPS instillation and measured after 6 hrs by hematoxylin and eosin staining based microscopic analysis; assay type: functional, organism-based; conditions: dose 10-20 mg/kg; in short: as §5

For `C=CCc1cc(/C=C/C(=O)/C=C/c2ccc(O)c(CC=C)c2)ccc1O`, the viability at 24 h, 10 µM [1] was 73.3%, the Activity [2] was “Non-Toxic” and the inhibition at 10 µM [3] was 59.6%. For the same molecule, the inhibition at 10 µM [4] was 7.15% and the Stabilty [5] was “Stable”.
For `C=CCc1cc(/C=C2\CN(C(=O)c3ccc(Cl)cc3)C/C(=C\c3ccc(O)c(CC=C)c3)C2=O)ccc1O`, the viability at 24 h, 10 µM [1] was 66.2%, the viability at 10 µM [6] was < 70% and the inhibition at 10 µM [3] was 89.2%.
With `C=CCc1cc(/C=C2\CN(C3CC3)C/C(=C\c3ccc(N4CCN(C)CC4)cc3)C2=O)ccc1O` the viability at 24 h, 10 µM [1] was 90.3%, the Activity [7] was “Active” and the Activity [8] was “Active”. For the same molecule, the Activity [9] was “Dose-dependent effect”, the Activity [10] was “Dose-dependent effect” and the solubility kinetic [11] was 22.5 mg/mL (≈ 47.9 mM). For the same molecule, the logP [12] was 3.48, the inhibition at 10 µM [3] was 83.3% and the Activity [13] was “Active”. For the same molecule, the Activity [14] was “Active”, the Activity [15] was “Active” and the Activity [16] was “Active”. The Activity [17] was “Active”, the Activity [18] was “Dose-dependent effect” and the inhibition at 10 µM [4] was 43.8%. For the same molecule, the Stabilty [5] was “Stable”, the Activity [19] was “Active” and the inhibition [20] was “Dose-dependent effect”. For the same molecule, the Activity [21] was “Active”, the Activity [22] was “Active” and the inhibition [23] was “Dose-dependent effect”. The Activity [24] was “Active”, the Activity [25] was “Active” and the Activity [26] was 50%. The Activity [27] was “Dose-dependent effect” and the Activity [28] was “Active”.
With `C=CCc1cc(/C=C2\CN(CCC)C/C(=C\c3ccc(O)c(CC=C)c3)C2=O)ccc1O` the viability at 24 h, 10 µM [1] was 75.2%, the Activity [2] was “Non-Toxic” and the inhibition at 10 µM [3] was 76.1%.
